Assay results gathered from unrelated publications.
Target: cAMP-dependent protein kinase catalytic subunit alpha (PRKACA, Homo sapiens, UniProt P17612)

For `CO[C@@H]1[C@H](N(C)C(=O)c2ccccc2)C[C@H]2O[C@]1(C)n1c3ccccc3c3c4c(c5c6ccccc6n2c5c31)C(=O)NC4`, the inhibition was 59% (enzyme activity; inhibitor; 1 µM).
`COc1ccc2oc(-c3ccc4nc(N)oc4c3)c/c(=N\c3ccccc3NC(=O)CCN)c2c1` has a remaining binding of 111% (binding; 1 µM).
`C#Cc1cnc(Nc2ccnc(CO)c2)nc1Nc1ccccc1S(C)(=O)=NC#N` (centres unmarked) gave a remaining signal of 100% (cell-free assay; 1 µM).
For `CCCCC(=O)Nc1ccc(-c2ccc3ncn(CCC)c(=O)c3c2)cn1`, the remaining binding was 97% (binding; competition with immobilised ligand; 0.5 µM).
`CN1CCN(C(=O)c2ccc(NC(=O)Nc3ccc(N(C)c4ccnc(Nc5ccc(CS(C)(=O)=O)cc5)n4)cc3)cc2)CC1` has a remaining signal of 100% (cell-free assay; 1 µM).
With `C=CC(=O)N1CCC([C@@H]2CCNc3c(C(N)=O)c(-c4ccc(Oc5ccccc5)cc4)nn32)CC1` the inhibition was 9% (enzyme activity; inhibitor; 1 µM).
`COc1ccc2[nH]c3c4[nH]c5ccc(OC)cc5c4c4c(c3c2c1)C(=O)NC4=O` has a remaining signal of 87% (cell-free assay; 1 µM).
`N#Cc1ccc(NC(=O)Nc2ccccc2)cc1` has a remaining binding of 85% (cell-free assay; competition with immobilised ligand; 25 µM).
